Drawing on ChEMBL document CHEMBL3585276, “Topoisomerase I and II inhibitory activity, cytotoxicity, and structure-activity relationship study of dihydroxylated 2,6-diphenyl-4-aryl pyridines” (Bioorg Med Chem, 2015), this text covers inhibition and IC50 for 20 compounds.

Assay [1] concerns the target T1, DNA topoisomerase 1 (Homo sapiens) (UniProt P11387).
T1 sequence (whole entry): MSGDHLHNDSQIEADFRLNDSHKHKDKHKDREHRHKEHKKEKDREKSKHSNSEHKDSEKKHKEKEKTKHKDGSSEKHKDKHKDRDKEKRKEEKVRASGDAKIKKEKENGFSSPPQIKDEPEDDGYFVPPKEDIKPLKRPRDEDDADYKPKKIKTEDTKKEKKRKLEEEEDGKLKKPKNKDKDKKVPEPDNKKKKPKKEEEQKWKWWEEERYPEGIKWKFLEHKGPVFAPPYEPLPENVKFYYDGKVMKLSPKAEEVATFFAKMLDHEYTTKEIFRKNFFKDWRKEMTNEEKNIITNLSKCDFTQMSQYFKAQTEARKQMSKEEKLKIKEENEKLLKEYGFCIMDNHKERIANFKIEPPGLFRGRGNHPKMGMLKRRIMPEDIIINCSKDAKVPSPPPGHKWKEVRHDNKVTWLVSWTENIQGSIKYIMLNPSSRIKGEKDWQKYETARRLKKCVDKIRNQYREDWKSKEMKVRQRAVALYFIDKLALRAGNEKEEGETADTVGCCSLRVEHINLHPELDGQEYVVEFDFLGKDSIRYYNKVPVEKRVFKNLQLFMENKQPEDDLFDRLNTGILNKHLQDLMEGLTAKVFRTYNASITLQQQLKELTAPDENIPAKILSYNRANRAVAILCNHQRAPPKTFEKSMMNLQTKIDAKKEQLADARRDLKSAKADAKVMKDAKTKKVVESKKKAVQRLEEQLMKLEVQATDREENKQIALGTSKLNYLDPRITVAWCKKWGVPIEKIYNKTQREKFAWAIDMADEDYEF
The assay is described as follows: Inhibition of recombinant human DNA topoisomerase-1 assessed as relaxation of supercoiled DNA pBR322 at 100 uM after 30 mins by agarose gel electrophoresis relative to control. The procedure, abridged: (§1)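 Relaxation assay with 100 ng pBR322 plasmid DNA and 1 unit recombinant human topo I. Buffer was 10 mM Tris–HCl pH 7.9, 150 mM NaCl, 0.1% BSA, 1 mM spermidine and 5% glycerol, incubated 37 °C for 30 min with or without compound. Products were run on a 1% agarose gel in TAE at 15 V for 7 h and stained with ethidium bromide (0.5 µg/mL) for 30 min.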

For assay [2], the target named is T1, DNA topoisomerase 1 (Homo sapiens). The assay is described as follows: Inhibition of recombinant human DNA topoisomerase-1 assessed as relaxation of supercoiled DNA pBR322 at 20 uM after 30 mins by agarose gel electrophoresis relative to control. In short, it runs like this: as §1
In assay [3] the target is DNA topoisomerase 2-alpha (Homo sapiens) (UniProt P11388). The assay is described as follows: Inhibition of recombinant human DNA topoisomerase-2alpha using supercoiled pBR322 plasmid DNA as substrate at 100 uM after 30 mins by agarose gel electrophoresis relative to control. The procedure, abridged: (§2)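 200 ng supercoiled pBR322 with 1 unit human topo II, incubated 30 min at 30 °C with or without compound in 10 mM Tris–HCl pH 7.9, 50 mM NaCl, 5 mM MgCl2, 1 mM EDTA, 1 mM ATP and 15 µg/mL BSA. Reaction was stopped with 7 mM EDTA and run on 1% agarose in TAE at 25 V. Gel was stained with ethidium bromide, visualized under UV, and supercoiled DNA quantitated densitometrically.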

Another assay has as its system DU-145. The assay is described as follows: Cytotoxicity against human DU145 cells measured on day 4 by CCK8 assay. The class given is functional, cell-based. The conditions noted are these: DU-145, 96 h. The procedure, abridged: (§3)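 Cells seeded at […], grown overnight in medium with 10% FBS at 37 °C under 5% CO2. On day 2 they were serum-starved 4 h, then exposed to graded compound concentrations. On day 4 CCK-8 was added for a further 4 h and absorbance read at 450 nm. IC50 came from a four-parameter logistic fit, mean ± SD of three experiments in triplicate.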

Another assay concerns HCT-15. The assay is described as follows: Cytotoxicity against human HCT15 cells measured on day 4 by CCK8 assay. In kind it is functional, cell-based. The settings on record: HCT-15, 96 h. The procedure, abridged: as §3
In general terms: Formazan colour is commonly taken as a measure of viable cells.

The test system of the next assay is T47D. The assay is described as follows: Cytotoxicity against human T47D cells measured on day 4 by CCK8 assay. The class given is functional, cell-based. The conditions noted are these: 96 h. In short, it runs like this:
as §3

For a further assay, the system named is HeLa. The assay is described as follows: Cytotoxicity against human HeLa cells measured on day 4 by CCK8 assay. In kind it is functional, cell-based. The settings on record: 96 h. In short, it runs like this:
as §3

The target in assay [4] is DNA topoisomerase 2-alpha (Homo sapiens) (UniProt P11388). The assay is described as follows: Inhibition of recombinant human DNA topoisomerase-2alpha using supercoiled pBR322 plasmid DNA as substrate at 20 uM after 30 mins by agarose gel electrophoresis relative to control. The procedure, abridged: as §2

Each structure is given as a SMILES string. Bounds are passed on as bounds.

Chain of DNA topoisomerase 2-alpha (Homo sapiens) (P11388 whole entry): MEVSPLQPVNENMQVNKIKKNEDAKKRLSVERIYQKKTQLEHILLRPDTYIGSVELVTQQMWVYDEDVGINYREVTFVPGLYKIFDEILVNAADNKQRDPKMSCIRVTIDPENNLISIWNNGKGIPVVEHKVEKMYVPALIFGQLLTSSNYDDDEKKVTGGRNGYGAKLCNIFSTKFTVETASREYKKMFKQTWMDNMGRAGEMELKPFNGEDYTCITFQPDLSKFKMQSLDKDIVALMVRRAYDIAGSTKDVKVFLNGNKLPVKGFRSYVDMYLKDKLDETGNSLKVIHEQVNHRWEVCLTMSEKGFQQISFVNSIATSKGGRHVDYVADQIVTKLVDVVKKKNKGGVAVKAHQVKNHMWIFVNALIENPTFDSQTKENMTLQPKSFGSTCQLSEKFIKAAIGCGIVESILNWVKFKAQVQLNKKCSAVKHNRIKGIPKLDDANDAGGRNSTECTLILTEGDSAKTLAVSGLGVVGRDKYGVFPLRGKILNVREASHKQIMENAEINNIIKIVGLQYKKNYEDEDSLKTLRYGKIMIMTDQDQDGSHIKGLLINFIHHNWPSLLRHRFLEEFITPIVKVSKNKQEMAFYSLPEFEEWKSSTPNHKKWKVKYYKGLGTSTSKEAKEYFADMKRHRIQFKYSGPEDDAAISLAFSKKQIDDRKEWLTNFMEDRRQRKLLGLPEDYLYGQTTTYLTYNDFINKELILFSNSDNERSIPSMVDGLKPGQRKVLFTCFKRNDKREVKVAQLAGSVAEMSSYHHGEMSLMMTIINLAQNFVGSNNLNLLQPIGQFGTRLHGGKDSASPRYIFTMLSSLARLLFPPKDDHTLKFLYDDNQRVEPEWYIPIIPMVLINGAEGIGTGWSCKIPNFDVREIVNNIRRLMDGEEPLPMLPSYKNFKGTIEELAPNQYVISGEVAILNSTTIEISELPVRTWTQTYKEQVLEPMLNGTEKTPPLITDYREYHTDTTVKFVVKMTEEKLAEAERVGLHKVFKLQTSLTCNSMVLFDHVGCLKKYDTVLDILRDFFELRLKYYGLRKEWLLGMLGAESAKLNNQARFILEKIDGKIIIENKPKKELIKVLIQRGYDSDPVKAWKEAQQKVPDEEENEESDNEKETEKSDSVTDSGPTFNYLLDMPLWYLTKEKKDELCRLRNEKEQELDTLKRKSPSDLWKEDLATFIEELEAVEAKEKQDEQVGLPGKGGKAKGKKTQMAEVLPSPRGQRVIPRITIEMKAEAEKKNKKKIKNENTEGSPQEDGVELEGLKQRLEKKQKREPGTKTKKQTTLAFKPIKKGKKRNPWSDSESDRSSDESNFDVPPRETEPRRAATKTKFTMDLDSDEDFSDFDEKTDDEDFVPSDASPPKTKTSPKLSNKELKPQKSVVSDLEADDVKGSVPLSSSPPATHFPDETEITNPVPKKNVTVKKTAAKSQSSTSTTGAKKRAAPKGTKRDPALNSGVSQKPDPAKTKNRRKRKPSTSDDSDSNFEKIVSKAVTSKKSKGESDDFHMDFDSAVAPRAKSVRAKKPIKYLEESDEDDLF

Broadly, the inhibition is the percentage by which the read-out fell short of the control. For orientation: IC50 means the midpoint of a concentration-inhibition curve. Lower therefore signals higher potency. Take `Oc1ccc(-c2cc(-c3cccnc3)cc(-c3cccc(O)c3)n2)cc1`: the inhibition in assay [1] turned out to be 5.9%; in assay [2], 2.8%; in assay [3] it was 14.8%. Also, the IC50 with DU-145 was 6.39 µM; in the assay on HCT-15, above 50 µM; with T47D, above 50 µM; in the assay with HeLa it was above 50 µM.

For the compound `Oc1ccc(-c2cc(-c3ccoc3)cc(-c3cccc(O)c3)n2)cc1`, the inhibition in assay [1] came out at 37.4%; in assay [2], 1.3%; in assay [3], 95%; in assay [4], 19.7%. Further, the IC50 with DU-145 came to 2.7 µM; with HCT-15, 0.93 µM; in the assay with T47D, 2.61 µM; in the assay with HeLa, 3.31 µM.

With `Oc1cccc(-c2cc(-c3cccnc3)cc(-c3cccc(O)c3)n2)c1`, the inhibition in assay [1] turned out to be 2.1%; in assay [2] it was 1.9%; in assay [3], 11.2%. Besides, the IC50 in the assay on DU-145, with HCT-15, in the assay on T47D and in the assay on HeLa was above 50 µM throughout.

With `Oc1ccc(-c2cc(-c3cccs3)cc(-c3ccc(O)cc3)n2)cc1`, the inhibition in assay [1] was 86.3%; in assay [2], 0.9%; in assay [3], 74.6%; in assay [4], 30.3%. In addition, the IC50 with DU-145 was 2.19 µM; in the assay with HCT-15, above 50 µM; with T47D, 11.7 µM; in the assay on HeLa it was above 50 µM.

Regarding `Oc1ccc(-c2cc(-c3cccs3)cc(-c3cccc(O)c3)n2)cc1`, the inhibition in assay [1] came out at 85.7%; in assay [2], 1.1%; in assay [3], 88.6%; in assay [4], 21.5%. Also, the IC50 in the assay on DU-145 was found to be 1.89 µM; with HCT-15, 1.77 µM; in the assay with T47D, 0.78 µM; in the assay with HeLa it was 4.14 µM.

Consider `Oc1ccc(-c2cc(-c3ccco3)cc(-c3ccc(O)cc3)n2)cc1`, for which the inhibition was 100% in assay [1], 0% in assay [2], 92.3% in assay [3] and 48.4% in assay [4]. The IC50 is above 50 µM in the assay with DU-145, 14 µM in the assay on HCT-15, 21.1 µM in the assay with T47D and above 50 µM with HeLa.

On to `Oc1ccccc1-c1cc(-c2cccs2)cc(-c2ccccc2O)n1`, for which the inhibition came to 77.2% in assay [1], 0.2% in assay [2], 55.9% in assay [3] and 10.8% in assay [4]. Also, the IC50 in the assay with DU-145, in the assay with HCT-15, in the assay with T47D and with HeLa was above 50 µM in each case.

As for `Oc1ccc(-c2cc(-c3cccnc3)cc(-c3ccccc3O)n2)cc1`, the inhibition in assay [1] turned out to be 1.5%; in assay [2] it was 0%; in assay [3] it was 8.3%. In addition, the IC50 in the assay on DU-145, in the assay on HCT-15, in the assay with T47D and in the assay with HeLa was above 50 µM in each case.

As for `Oc1cccc(-c2cc(-c3cccs3)cc(-c3cccc(O)c3)n2)c1`, the inhibition came out at 91.7% in assay [1], 0% in assay [2], 78.3% in assay [3] and 22.3% in assay [4]. Besides, the IC50 in the assay on DU-145 turned out to be 1.63 µM; with HCT-15 it was 3.48 µM; with T47D, 0.77 µM; in the assay on HeLa, 1.69 µM.

On to `Oc1ccc(-c2cc(-c3ccoc3)cc(-c3ccc(O)cc3)n2)cc1`, for which the inhibition in assay [1] stood at 74.9%; in assay [2], 0%; in assay [3], 12%. In addition, the IC50 in the assay with DU-145 was 3.44 µM; in the assay with HCT-15, 1.53 µM; in the assay with T47D it was 3.46 µM; in the assay with HeLa, 3.42 µM.

As to `Oc1ccc(-c2cc(-c3ccsc3)cc(-c3ccc(O)cc3)n2)cc1`, the inhibition in assay [1] was determined as 61.7%; in assay [2] it was 7.5%; in assay [3], 81.2%; in assay [4], 57.9%. Moreover, the IC50 worked out at 2.06 µM with DU-145, 1.04 µM in the assay with HCT-15, 1.77 µM in the assay on T47D and 4.37 µM in the assay on HeLa.

Turning to `Oc1cccc(-c2cc(-c3cccnc3)cc(-c3ccccc3O)n2)c1`, the inhibition in assay [1] worked out at 1.9%; in assay [2], 0%; in assay [3], 55.2%; in assay [4] it was 8.1%. For the same compound, the IC50 in the assay on DU-145 came to 5.58 µM; in the assay on HCT-15, 8.28 µM; with T47D it was 6.23 µM; with HeLa, 7.53 µM.

For the compound `Oc1cccc(-c2cc(-c3ccoc3)cc(-c3cccc(O)c3)n2)c1`, the values for the inhibition in assay [1], in assay [2] and in assay [3] were 44.2%, 2% and 7.3%, respectively. Also, the IC50 amounted to 1.65 µM with DU-145, 1.02 µM in the assay on HCT-15, 2.59 µM with T47D and 4.63 µM with HeLa.

Consider `Oc1cccc(-c2cc(-c3ccco3)cc(-c3cccc(O)c3)n2)c1`, for which the inhibition in assay [1] is 97.8%; in assay [2] it was 0%; in assay [3] it was 88.2%; in assay [4], 20.6%. Also, the IC50 in the assay with DU-145 is 2.15 µM; in the assay with HCT-15, 1.89 µM; with T47D, 3.52 µM; in the assay on HeLa, 5.99 µM.

For the compound `Oc1cccc(-c2cc(-c3ccco3)cc(-c3ccccc3O)n2)c1`, the inhibition was determined as 90.1% in assay [1], 0% in assay [2], 81.2% in assay [3] and 21.5% in assay [4]. Also, the IC50 in the assay on DU-145 is 1.79 µM; with HCT-15 it was above 50 µM; in the assay with T47D, 0.82 µM; with HeLa, above 50 µM.

Consider `Oc1ccc(-c2cc(-c3ccco3)cc(-c3cccc(O)c3)n2)cc1`, for which the inhibition in assay [1] amounted to 100%; in assay [2], 1.5%; in assay [3], 92.8%; in assay [4], 21.8%. Also, the IC50 in the assay on DU-145 came to 2.07 µM; in the assay on HCT-15, 0.84 µM; in the assay with T47D, 1.28 µM; in the assay with HeLa, 5.17 µM.

Turning to `Oc1ccc(-c2cc(-c3cccnc3)cc(-c3ccc(O)cc3)n2)cc1`, the inhibition in assay [1] came out at 8.7%; in assay [2], 5%; in assay [3] it was 65.8%; in assay [4], 25.7%. Besides, the IC50 with DU-145 amounted to 0.24 µM; in the assay with HCT-15, 0.84 µM; in the assay on T47D, 2.03 µM; in the assay on HeLa, 0.6 µM.

Regarding `Oc1ccc(-c2cc(-c3ccoc3)cc(-c3ccccc3O)n2)cc1`, the inhibition in assay [1] came out at 30.1%; in assay [2] it was 3.9%; in assay [3], 69.3%; in assay [4], 12.8%. Also, the IC50 in the assay with DU-145 is 28 µM; with HCT-15 it was above 50 µM; with T47D, above 50 µM; with HeLa, above 50 µM.

As to `Oc1ccccc1-c1cc(-c2cccnc2)cc(-c2ccccc2O)n1`, the inhibition in assay [1] is 66.4%; in assay [2] it was 0%; in assay [3] it was 5.2%. For the same compound, the IC50 in the assay with DU-145, with HCT-15, with T47D and in the assay with HeLa was above 50 µM in each case.

`Oc1ccccc1-c1cc(-c2ccccn2)cc(-c2ccccc2O)n1`: the values for the inhibition in assay [1], in assay [3] and in assay [4] were 0.8%, 65.5% and 4.3%, respectively. Moreover, the IC50 in the assay on DU-145, in the assay on HCT-15, in the assay on T47D and in the assay on HeLa was above 50 µM in each case.
